Where two headings read alike, the source gives them in different places.
Experiments:
[1] = Reported food effect study in Caucasian population; assay type: in vivo, healthy Caucasian subjects; details: average of the 40 mg and 120 mg group, observed data of ref 22
[2] = assay type: in vivo, healthy Chinese adult volunteers; details: for subjects whose concentration-time curves displayed multiple peaks: fasting state
How it was run: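 Two open-label BE studies in healthy Chinese adults, each giving one reference tablet dose (20 mg or 80 mg) with 240 mL water. Subjects either fasted ≥10 h pre-dose or ate a high-fat, high-calorie meal (800–1000 kcal) within 30 min of dosing. Blood was drawn from 30 min pre-dose to 48 h post-dose. Plasma was separated at 3000 rpm, stored at −70 °C, and assayed by LC-MS/MS. Cmax, tmax and AUCs came from non-compartmental analysis.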

[3] = cited from earlier work
[4] = Population pharmacokinetic analysis; assay type: in vivo, healthy Chinese adult volunteers
How it was run: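 Pooled plasma data from 128 subjects were fitted by SAEM with a two-compartment model: first-order elimination, two deposit absorption compartments, lag times. Parameters were log-normal with exponential IIV, and proportional, additive and combined residual errors were tested. Stepwise covariate search used p<0.05 forward and p<0.01 backward. Sex, age, WT and BMI were tested on CL/F and volume. Food (0 fasted, 1 fed) was tested on absorption parameters. Evaluation used AIC, OFV, GOF, VPC (1000 simulations) and NPDE.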

[5] = fractional difference of race, relative to Chinese model; cited from earlier work
[6] = cited from earlier work; remark: listed apart in the source
[7] = cited from earlier work; remark: listed apart in the source
[8] = humans, cited from earlier work
[9] = design: species or system healthy Caucasian subjects; details: Caucasian
How it was run: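 Monte Carlo simulation from the final Chinese-population model, with CL/F raised and relative bioavailability lowered per earlier published race covariate estimates. The 24 simulated Caucasian subjects had demographics matching a reported food-effect study.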

[10] = fasted, average of the 40 mg and 120 mg group

fed/fasted ratio of observed mean AUC [1]: 0.83
fed/fasted ratio of observed mean Cmax [1]: 0.60
fed/fasted ratio of observed mean Tmax [1]: 1.87
Cmax (mean ± SD) ([2]; 20 mg single oral dose, fasting (n=36), plasma): 1091 ± 301.0 ng/mL
subjects whose concentration-time curves displayed multiple peaks ([2]; 20 mg, may be overestimated): approximately 75.0%
Tmax (median, range) ([2]; 80 mg single oral dose, fed (n=30), plasma): 1.75 (0.75, 4.00) h
subjects whose concentration-time curves displayed multiple peaks ([2]; 80 mg, may be overestimated): ~80.6%
curves showing multiple peaks ([2]; fed study, may be overestimated): about 40%
Tmax ([2]; human, plasma, po, 20 mg): 1.25 h
estimated CL/F for healthy Chinese subjects ([4]; PopPK final model): 6.14 L/h
CL/F, final model estimate (RSE%) ([4]; apparent clearance): 6.14 (2.26) L∙h^−1
Vc/F, final model estimate (RSE%) ([4]; apparent distribution volume of central compartment): 10.38 (2.07) L
Vp/F, final model estimate (RSE%) ([4]; apparent distribution volume of peripheral compartment): 10.22 (3.21) L
WT_Vc/F, final model estimate (RSE%) ([4]; covariate coefficient of body weight on Vc/F): 0.58 (27.9)
WT_Vp/F, final model estimate (RSE%) ([4]; covariate coefficient of body weight on Vp/F): 1.15 (22.5)
Food_Tlag1, final model estimate (RSE%) ([4]; covariate coefficient of fed state on Tlag1): 0.73 (18.2)
Food_ka1, final model estimate (RSE%) ([4]; covariate coefficient of fed state on ka1): −2.04 (8)
Food_ka2, final model estimate (RSE%) ([4]; covariate coefficient of fed state on ka2): −1.08 (19.9)
reduction of ka1 by food ([4]; fed vs fasted, final model): 87%
reduction of ka2 by food ([4]; fed vs fasted, final model): 66%
ka1, final model estimate (RSE%) ([4]; first-order absorption rate constant of first depot, fasted state): 4.02 (11.4) h^−1
ka2, final model estimate (RSE%) ([4]; first-order absorption rate constant of second depot, fasted state): 4.34 (15.6) h^−1
F1, final model estimate (RSE%) ([4]; fraction of absorbed febuxostat from first depot): 0.51 (3.7)
Q/F, final model estimate (RSE%) ([4]; in vivo): 1.93 (4.25) L∙h^−1
Tlag1, final model estimate (RSE%) ([4]; lag time of first depot, fasted state): 0.22 (8.93) h
Tlag2, final model estimate (RSE%) ([4]; lag time of second depot): 0.92 (7.63) h
predicted fed/fasted ratio of AUC ([9]; simulated): 1.02
predicted fed/fasted ratio of Cmax ([9]; simulated): 0.68
predicted fed/fasted ratio of Tmax ([9]; simulated): 1.53
ratio of mean predicted and observed AUC [9, 10]: 0.92
ratio of mean predicted and observed Cmax [9, 10]: 0.81
ratio of mean predicted and observed Tmax [9, 10]: 1.41
ratio (predicted/observed) of AUC ([9]; fed state): 1.13
ratio (predicted/observed) of Cmax ([9]; fed state): 0.92
ratio (predicted/observed) of Tmax ([9]; fed state): 1.13
SMILES: Cc1nc(-c2ccc(OCC(C)C)c(C#N)c2)sc1C(=O)O [febuxostat, 2-[3-cyano-4-(2-methylpropoxy)phenyl]-4-methylthiazole-5-carboxylic acid]
CL/F estimate for healthy Australian subjects [3]: 6.91 L/h
decrease of bioavailability applied for Caucasian subjects [5]: 46%
CL/F reported by Rekić et al. [6]: 14.58 L/h
solubility in methanol ([7]; methanol): slightly soluble
solubility in water ([7]; water): practically insoluble
extent of metabolism by glucuronidation [8]: up to 40%
time to reach maximum plasma concentrations (Cmax) ([8]; oral administration, fasting condition): 0.5 ~ 1.5 h
